Source: ChEMBL document CHEMBL1122519, “Bispyridinamines: a new class of topical antimicrobial agents as inhibitors of dental plaque” (1984)

How the values were obtained:
[1] = test system: Escherichia coli; assay: Minimum inhibitory concentration against Escherichia coli (Vogel); format: functional
Procedure, shortened: (§1)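 Serial twofold tube dilution in tryptose phosphate broth. Each compound was prepared as a 1000 μg/mL aqueous stock and diluted in double-strength broth, then 2×10^5 cells were added. Tubes were incubated aerobically at 37 °C for 24 h. The MIC was taken as the lowest concentration with no visible growth.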

[2] = test system: Escherichia coli; assay: Antimicrobial minimum inhibitory concentration against Escherichia coli 100/B22; format: functional; procedure, shortened: as §1
[3] = test system: Actinomyces viscosus; assay: Compound is evaluated for minimal bactericidal concentration against plaque formation for Actinomyces viscosus; format: functional, organism-based
Procedure, shortened: (§2)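 Preformed in vitro plaques of S. mutans NCTC 10449 or A. viscosus M-100 were grown on ceramic hydroxylapatite under anaerobic conditions at 37 °C in sucrose-supplemented medium. Plaques were immersed for 30 min at 37 °C in compound at 0.3–20 mM, rinsed, and moved to broth containing bromocresol purple. Kill was judged by no acid production, no turbidity increase and no growth on plating at 48 h. Plaques were run in quadruplicate.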

[4] = test system: Streptococcus mutans; assay: Compound is evaluated for minimal bactericidal concentration against plaque formation for Streptococcus mutans; format: functional, organism-based; procedure, shortened: as §2
[5] = Compound is evaluated for stain index; format: functional
Procedure, shortened: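 Ratio of the minimum concentration staining a plaque-free ceramic hydroxylapatite plate to the minimum plaque-inhibiting concentration, both run under the same conditions. Plates got two 1-min soaks (0.1–0.001%), each followed by air-drying, then a water rinse. They were then held 24 h anaerobically at 37 °C in sucrose beef-extract medium, with or without S. mutans OMZ-61, repeated once. Staining was 1-min 1% FD&C Red No. 3, scored visually.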

[6] = test system: Streptococcus mutans; assay: Minimum plaque inhibitory concentration using a standard test organism, Streptococcus mutans OMZ-61; format: functional, organism-based
Procedure, shortened: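 Ceramic hydroxylapatite plates were soaked twice for 1 min each in compound at […] (aqueous), air-dried and rinsed, then hung in sucrose beef-extract medium (pH 7.0) inoculated with late-log S. mutans OMZ-61. Incubation was anaerobic at 37 °C for 24 h, and treatment plus reinoculation were repeated for a second 24 h. Plaque was stained with 1% FD&C Red No. 3 and scored visually. The value is the lowest concentration giving no plaque while medium growth matched control.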

[7] = test system: Pseudomonas aeruginosa; assay: Minimum antimicrobial inhibitory concentration against Pseudomonas aeruginosa MGH-2; format: functional; procedure, shortened: as §1
[8] = test system: Staphylococcus aureus; assay: Minimum antimicrobial inhibitory concentration against Staphylococcus aureus; format: functional; procedure, shortened: as §1
[9] = test system: Escherichia coli; assay: Antimicrobial minimum inhibitory concentration against Escherichia coli AB1932-1; format: functional; procedure, shortened: as §1
[10] = test system: Klebsiella pneumoniae; assay: Minimum inhibitory concentration against Klebsiella pneumonia 39645; format: functional; procedure, shortened: as §1
[11] = test system: Proteus mirabilis; assay: Minimum antimicrobial inhibitory concentration against Proteus mirabilis MGH-1; format: functional; procedure, shortened: as §1
[12] = test system: Proteus mirabilis; assay: Compound is evaluated for the antimicrobial minimum inhibitory concentration against Proteus mirabilis MGH-1; format: functional; procedure, shortened: as §1
[13] = test system: Staphylococcus aureus; assay: Compound is evaluated for the antimicrobial minimum inhibitory concentration against Staphylococcus aureus (Smith); format: functional; procedure, shortened: as §1
[14] = test system: Pseudomonas aeruginosa; assay: Compound is evaluated for the antimicrobial minimum inhibitory concentration against Pseudomonas aeruginosa MGH-1; format: functional
[15] = test system: Streptococcus mutans; assay: Compound is evaluated for minimum plaque inhibitory concentration using a standard test organism, Streptococcus mutans OMZ-61; format: functional
Procedure, shortened: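 S. mutans OMZ-61 in pH 7.0 beef extract–trypticase medium with 0.5% sucrose. Sterile ceramic hydroxylapatite plates got two 1-min soaks in 0.1–0.001% compound, each followed by 1-min air-drying, then a 5-min water rinse. Plates were put in inoculated medium at 37 °C anaerobically for 24 h. The cycle was repeated for a second 24 h. Plaque was stained with 1% FD&C Red No. 3. Value is the lowest concentration completely preventing plaque.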

[16] = test system: Streptococcus mutans; assay: Compound is evaluated for the effect of saliva upon the antiplaque activity at 0% of saliva and at 0.01 percentage of compound; - = No plaque accumulation; format: functional, organism-based
Procedure, shortened: (§3)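 Hydroxylapatite plate antiplaque assay against S. mutans run for 48 h, with two 1-min exposures to aqueous compound per 24 h. Growth medium contained 0, 5 or 50% pooled human saliva (paraffin-stimulated, centrifuged, filtered, membrane-sterilized). Plaque was stained with FD&C Red No. 3 and graded none, slight or moderate. Staining potential was scored on plates run without inoculum and graded none or slight.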

[17] = test system: Streptococcus mutans; assay: Compound is evaluated for the growth inhibition of Streptococcus mutans OMZ-61; format: functional
[18] = test system: Streptococcus mutans; assay: Compound is evaluated for the effect of saliva upon the staining potential at 0% of saliva and at 0.01 percentage of compound; + = Slight staining; format: functional, organism-based; procedure, shortened: as §3
[19] = test system: Streptococcus mutans; assay: Compound is evaluated for the effect of saliva upon the antiplaque activity at 50% of saliva and at 0.05 percentage of compound; - = No staining; format: functional, organism-based; procedure, shortened: as §3
[20] = test system: Streptococcus mutans; assay: Compound is evaluated for the effect of saliva upon the antiplaque activity at 50% of saliva and at 0.025 percentage of compound; - = No plaque accumulation; format: functional, organism-based; procedure, shortened: as §3
[21] = test system: Streptococcus mutans; assay: Compound is evaluated for the effect of saliva upon the antiplaque activity at 50% of saliva and at 0.05 percentage of compound; - = No plaque accumulation; format: functional, organism-based; procedure, shortened: as §3
[22] = test system: Streptococcus mutans; assay: Compound is evaluated for the effect of saliva upon the antiplaque activity at 50% of saliva and at 0.01 percentage of compound; format: functional, organism-based; procedure, shortened: as §3
[23] = test system: Streptococcus mutans; assay: Compound is evaluated for the effect of saliva upon the antiplaque activity at 0% of saliva and at 0.05 percentage of compound; - = No plaque accumulation; format: functional, organism-based; procedure, shortened: as §3
[24] = test system: Streptococcus mutans; assay: Compound is evaluated for the effect of saliva upon the antiplaque activity at 0% of saliva and at 0.025 percentage of compound; - = No plaque accumulation; format: functional, organism-based; procedure, shortened: as §3
[25] = test system: Streptococcus mutans; assay: Compound is evaluated for the effect of saliva upon the antiplaque activity at 0% of saliva and at 0.025 percentage of compound; + = Slight staining; format: functional, organism-based; procedure, shortened: as §3
[26] = test system: Streptococcus mutans; assay: Compound is evaluated for the effect of saliva upon the antiplaque activity at 0% of saliva and at 0.05 percentage of compound; + = Slight staining; format: functional, organism-based; procedure, shortened: as §3
[27] = test system: Streptococcus mutans; assay: Compound is evaluated for the effect of saliva upon the antiplaque activity at 50% of saliva and at 0.01 percentage of compound; - = No staining; format: functional, organism-based; procedure, shortened: as §3
[28] = test system: Streptococcus mutans; assay: Compound is evaluated for the inhibition of plaque-forming enzyme of Streptococcus mutans OMZ-61; format: functional
Procedure, shortened: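 S. mutans OMZ-61 was grown anaerobically at 37 °C for 24 h in glucose medium. The cell-free filtrate, adjusted to pH 5.5, served as the dextran/levan sucrase source. Reactions contained 3 μmol 14C-sucrose in citrate phosphate buffer pH 5.5 with 4% EtOH and ran 2 h at 37 °C. MeOH-insoluble polysaccharide was counted by scintillation. Compounds were tested at 50, 160 and 500 μg base/mL, with lower levels if needed, and I50 was read graphically.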

[29] = test system: Streptococcus mutans; assay: Compound is evaluated for the effect of saliva upon the antiplaque activity at 50% of saliva and at 0.025 percentage of compound; - = No staining; format: functional, organism-based; procedure, shortened: as §3

SMILES	MIC [1] [µg/mL]	MIC [2] [µg/mL]	Concentration [3] [mM]	Concentration [4] [mM]	Stain index [5]	Concentration [6] [%]	MIC [7] [µg/mL]	MIC [8] [µg/mL]	MIC [9] [µg/mL]	MIC [10] [µg/mL]	MIC [11] [µg/mL]	further results
CCCCCCCCCN=c1ccn(CCCCCCn2ccc(=NCCCCCCCCC)cc2)cc1.Cl.Cl	2	2	7.3	7.3	1	0.01	15.6	1	2	3.9	7.8	–
CCCCCCCCN=c1ccn(CCCCCCCCn2ccc(=NCCCCCCCC)cc2)cc1.Cl.Cl	1	0.5	0.88	8.8	10	0.005	7.8	0.2	1	1	3.9	–
Br.Br.N=c1ccn(CCCCCCn2ccc(=N)cc2)cc1	500	–	–	–	–	–	–	–	–	> 500	–	MIC [12]: > 500 µg/mL; MIC [13]: 250 µg/mL; MIC [14]: > 500 µg/mL; Min plague Inhibitory [15]: >1%
CCCCC(CC)CNC(=N)NC(=N)NCCCCCCNC(=N)NC(=N)NCC(CC)CCCC.Cl.Cl (stereo unspecified) [ALEXIDINE DIHYDROCHLORIDE]	2	1	–	–	–	0.005	15.6	0.5	1	3.9	31.3	Plaque accum [16]: No plaque accumulation; MIC [17]: 0.5 (ug of base) ml-1; Staining potential [18]: No staining; Staining potential [19]: No staining; Plaque accum [20]: No plaque accumulation; Plaque accum [21]: No plaque accumulation; Plaque accum [22]: No plaque accumulation; Plaque accum [23]: No plaque accumulation; Plaque accum [24]: No plaque accumulation; Staining potential [25]: No staining; Staining potential [26]: No staining; Staining potential [27]: No staining; I50 [28]: 156 (ug of base) ml-1; Staining potential [29]: No staining
CCCCCCCN=c1ccn(CCCCCCCCCCn2ccc(=NCCCCCCC)cc2)cc1.Cl.Cl	0.5	0.5	1.46	0.73	10	0.004	7.8	0.2	1	1	7.8	–
